Experimental data as given in paper PMC11989202 (Molecular cancer research : MCR, 2025).
Where two headings read alike, the source gives them in different places.

Assays:
[1] = system: DR5; assay: DR5 immunoblot, MDA-MB-468 cells; assay type: cell-based; conditions: MDA-MB-468, 24 h; for Effect on DDA-induced DR5 upregulation and oligomerization: with 2.5 μM dMtcyDTDO, 20 μM CEAPIN-A7, 10 μM KIRA-6, 10 μM AMG-44; for DR5 levels and disulfide bonding (electrophoretic mobility): non-reducing immunoblot, dFtcyDTDO 2.5 μM, Tunicamycin 500 ng/ml, PERKi alone
[2] = system: DR5; assay: DR5 immunoblot with autophagy/lysosome inhibitors; assay type: cell-based; conditions: inhibitor alone, absence of DDA treatment, versus vehicle
[3] = system: MET; assay: MET/PCSK9 maturation; assay type: cell-based; conditions: HepG2, PERKi alone 1 μM, 24 h
Outline: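 HepG2 cells were grown in 10% FBS–DMEM at 37°C and 5% CO₂, then treated for 24 h. Cell lysates were run on immunoblots, under reducing conditions for MET.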

[4] = system: WM793 melanoma cells; assay: MTT cell viability assay, WM793; assay type: cell-based; conditions: 72 h
Outline: (§1)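 Cells in 10% FBS–DMEM were seeded at 7,500 per well and kept 24 h at 37°C, then exposed to test compound for 72 h at 37°C. After medium removal they received 0.5 mg/ml MTT in PBS for 1 h at 37°C. Formazan was dissolved in DMSO and absorbance read at 570 and 690 nm. At least quadruplicate technical and three biological replicates were run.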

[5] = system: protein synthesis; assay: Protein synthesis assay; assay type: cell-based; conditions: 24 h pre-treatment, 2 h pulse
[6] = system: MET; assay: MET/PCSK9 maturation; assay type: cell-based; conditions: MDA-MB-468, PERKi alone 1 μM, 24 h
[7] = system: MDA-MB-468 breast cancer cells; assay: MTT cell viability assay, MDA-MB-468; assay type: cell-based; conditions: 72 h
Outline: as §1

[8] = system: DR5; assay: DR5 immunoblot, MCF10A cells; assay type: cell-based; conditions: non-transformed MCF10A, 2.5 μM, 24 h, reducing immunoblot
[9] = system: DR5; assay: DR5 immunoblot, T47D cells; assay type: cell-based; conditions: 2.5 μM, 24 h, reducing immunoblot
[10] = system: DR5; assay: DR5 immunoblot, HaCaT keratinocytes; assay type: cell-based, human; conditions: 2.5 μM, 24 h, reducing immunoblot
[11] = system: DcR2; assay: DcR2 immunoblot; assay type: cell-based; conditions: after dFtcyDTDO treatment
[12] = system: 012/LVM2/LR10 tumors; assay: 012/LVM2/LR10 xenograft tumor study, H&E tumor histology; assay type: in vivo; conditions: 10 mg/kg dMtcyDTDO, 20 days, mice bearing 012/LVM2/LR10 tumors, versus vehicle
[13] = Metabolic stability in human liver microsomes; conditions: supplemented with NADPH (1 mM); substrate 10 μM; 1 mg/ml protein

Cc1ccc2cc(-c3c(C)ccc(C(=O)c4c(-c5ccccc5)n(C)n(-c5ccccc5)c4=O)c3N)ccc2n1 [AMG44]
Effect on DDA-induced DR5 upregulation and oligomerization [1]: potentiated DDA-induced DR5 upregulation and oligomerization

CO/C1=C\C(C)=C\[C@@H](C)[C@@H](O)[C@@H](C)C/C(C)=C/C=C/[C@H](OC)[C@@H]([C@@H](C)[C@@H](O)[C@H](C)[C@@]2(O)C[C@@H](O)[C@H](C)[C@@H](C(C)C)O2)OC1=O [Bafilomycin A1]
DR5 levels [2]: increased levels of monomeric and oligomeric DR5 isoforms

O=C(Nc1cnn(Cc2ccc(C(F)(F)F)cc2C(F)(F)F)c1)c1cc(-c2ccco2)on1 [CEAPIN-A7]
Effect on DDA-induced DR5 upregulation and oligomerization [1]: without effect

CCN(CC)CCCC(C)Nc1ccnc2cc(Cl)ccc12 (stereo not drawn) [Chloroquine]
DR5 levels [2]: increased DR5 levels

CC(C)(C)c1nc(-c2ccc(NC(=O)Nc3cccc(C(F)(F)F)c3)c3ccccc23)c2c(N)nccn12 [KIRA-6]
Effect on DDA-induced DR5 upregulation and oligomerization [1]: negated DR5 and TNFR1 upregulation by DDA treatment

Cn1cc(-c2ccc3c(c2)CCN3C(=O)Cc2cccc(C(F)(F)F)c2)c2c(N)ncnc21 [PERKi]
MET or PCSK9 processing [3]: no effect on MET or PCSK9 processing | Cell viability (MTT) ([4]; PERKi alone): little effect on cell viability | Effect on dFtcyDTDO cytotoxicity (MTT) ([4]; combination with dFtcyDTDO): strongly potentiated dFtcyDTDO cytotoxicity | Protein synthesis (3H-Leucine incorporation) in the presence of Tunicamycin [5]: increased protein synthesis | Protein synthesis (3H-Leucine incorporation) in the presence of dFtcyDTDO [5]: further decreased protein synthesis | MET or PCSK9 processing [6]: no effect on MET or PCSK9 processing | DR5 levels and disulfide bonding (electrophoretic mobility) [1]: no discernable effect | Cell viability (MTT) ([7]; PERKi alone): little effect on cell viability | Effect on dFtcyDTDO cytotoxicity (MTT) ([7]; combination with dFtcyDTDO): strongly potentiated dFtcyDTDO cytotoxicity

CC(C)(O)CNc1ncc(-c2ccnc(Nc3ccnc(Cl)c3)n2)c(CC2CC2)n1 [VPS34i]
DR5 levels [2]: increased DR5 expression to a similar extent as Bafilomycin

O=S1(=O)CC2CC(F)C(F)CC2CS1 (stereo not drawn) [dFtcyDTDO]
DR5 levels [8]: did not increase DR5 levels | t1/2 in human liver microsomes: > 60 min | DR5 levels [9]: increased DR5 levels | DR5 levels [10]: did not increase DR5 levels | DcR2 levels [11]: upregulation of DcR2 | DR5 levels and disulfide bonding (electrophoretic mobility) [1]: altered DR5 levels and disulfide bonding

CO[C@H]1C[C@@H]2CS(=O)(=O)SC[C@H]2C[C@@H]1OC [dMtcyDTDO]
DR5 levels [8]: did not increase DR5 levels | Breast tumor tissue histology (H&E) [12]: extensive death of tumor tissue | t1/2 in human liver microsomes [13]: 47.9 min | DR5 levels [10]: did not increase DR5 levels

O=S1(=O)CC2CCCCC2CS1 (stereo not drawn) [tcyDTDO]
t1/2 in human liver microsomes: 11.9 min

Tunicamycin
DR5 levels and disulfide bonding (electrophoretic mobility) [1]: increased DR5 levels without altering its mobility
